Measured values from ChEMBL document CHEMBL1949649, “5-sulfonyl-benzimidazoles as selective CB2 agonists-part 2” (Bioorg Med Chem Lett, 2012).

Target: Cannabinoid receptor 2 (Homo sapiens, UniProt P34972)
Experiment: Agonist activity at human CB2 receptor
Format: functional
Details: not given

Chain of Cannabinoid receptor 2 (P34972 whole entry): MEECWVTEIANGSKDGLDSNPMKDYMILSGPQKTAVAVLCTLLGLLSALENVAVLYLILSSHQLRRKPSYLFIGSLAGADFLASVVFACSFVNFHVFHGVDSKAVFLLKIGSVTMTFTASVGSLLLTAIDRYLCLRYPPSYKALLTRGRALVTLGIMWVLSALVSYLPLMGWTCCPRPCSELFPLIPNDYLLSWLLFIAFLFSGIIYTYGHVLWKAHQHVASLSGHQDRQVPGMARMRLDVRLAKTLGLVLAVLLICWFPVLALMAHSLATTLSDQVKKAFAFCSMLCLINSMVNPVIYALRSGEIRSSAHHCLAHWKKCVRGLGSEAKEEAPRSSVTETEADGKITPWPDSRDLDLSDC

For `CC(C)(C)c1nc2cc(S(=O)(=O)c3ccnc(OCCCO)c3)ccc2n1CC1CCOCC1`, which EC50 is on record?
The EC50 was 0.0012 µM.

With `CCS(=O)(=O)c1ccc2c(c1)nc(C(C)(C)C)n2CC1CCS(=O)(=O)CC1` as the compound, how does the EC50 read?
Its EC50 is 0.028 µM.

Which EC50 does the source give for `CC(=O)N1CCC(Cn2c(C(C)(C)C)nc3cc(S(=O)(=O)CCCC(F)(F)F)ccc32)CC1` here?
The EC50 was 0.013 µM.

Tested on: not listed separately
Experiment: Kinetic solubility of the compound at pH 7.4
Format: physicochemical
Details: buffer, read-out: Kinetic_solubility

For `CCOc1cc(S(=O)(=O)c2ccc3c(c2)nc(C(C)(C)C)n3CC2CCOCC2)ccn1`, which solubility kinetic is on record?
The solubility kinetic was less than 1 µM.

Tested on: not listed separately
Experiment: Drug metabolism in human liver microsomes after 15 mins
Format: ADME, Microsome
Details: read-out: Drug metabolism

For `CCC(=O)N1CCC(Cn2c(C(C)(C)C)nc3cc(S(=O)(=O)CCCC(F)(F)F)ccc32)CC1`, which metabolised at 0.25 h is on record?
Its metabolised at 0.25 h is 4%.

Which metabolised at 0.25 h does the source give for `CC(=O)NCCc1cc(S(=O)(=O)c2ccc3c(c2)nc(C(C)(C)C)n3CC2CCOCC2)ccn1` here?
Its metabolised at 0.25 h is 44%.

For `CC(C)(C)c1nc2cc(S(=O)(=O)CCCC(F)(F)F)ccc2n1CC1CCN(C=O)CC1`, which metabolised at 0.25 h is on record?
Its metabolised at 0.25 h is 17%.

For `CC(C)(C)c1nc2cc(S(=O)(=O)CCCC(F)(F)F)ccc2n1CC1CCN(C(=O)C(F)(F)F)CC1`, which metabolised at 0.25 h is on record?
Its metabolised at 0.25 h is 20%.

With `COC(=O)N1CCC(Cn2c(C(C)(C)C)nc3cc(S(=O)(=O)CCCC(F)(F)F)ccc32)CC1` as the compound, how does the metabolised at 0.25 h read?
The metabolised at 0.25 h was 54%.

For `CC(C)(C)c1nc2cc(S(=O)(=O)CC3CC3)ccc2n1CC1CCN(C=O)CC1`, which metabolised at 0.25 h is on record?
Its metabolised at 0.25 h is 16%.

With `CC(C)(C)c1nc2cc(S(=O)(=O)c3ccnc(OCCCO)c3)ccc2n1CC1CCOCC1` as the compound, how does the metabolised at 0.25 h read?
Its metabolised at 0.25 h is 40%.

For `CC(=O)N1CCC(Cn2c(C(C)(C)C)nc3cc(S(=O)(=O)C4CCCC4)ccc32)CC1`, which metabolised at 0.25 h is on record?
Its metabolised at 0.25 h is 87%.

With `CCOc1cc(S(=O)(=O)c2ccc3c(c2)nc(C(C)(C)C)n3CC2CCOCC2)ccn1` as the compound, how does the metabolised at 0.25 h read?
Its metabolised at 0.25 h is 48%.

Which metabolised at 0.25 h does the source give for `CC(=O)N1CCC(Cn2c(C(C)(C)C)nc3cc(S(=O)(=O)CCCC(F)(F)F)ccc32)CC1` here?
Its metabolised at 0.25 h is 17%.

Target: Cannabinoid receptor 1 (Homo sapiens, UniProt P21554)
Sequence (P21554 whole entry): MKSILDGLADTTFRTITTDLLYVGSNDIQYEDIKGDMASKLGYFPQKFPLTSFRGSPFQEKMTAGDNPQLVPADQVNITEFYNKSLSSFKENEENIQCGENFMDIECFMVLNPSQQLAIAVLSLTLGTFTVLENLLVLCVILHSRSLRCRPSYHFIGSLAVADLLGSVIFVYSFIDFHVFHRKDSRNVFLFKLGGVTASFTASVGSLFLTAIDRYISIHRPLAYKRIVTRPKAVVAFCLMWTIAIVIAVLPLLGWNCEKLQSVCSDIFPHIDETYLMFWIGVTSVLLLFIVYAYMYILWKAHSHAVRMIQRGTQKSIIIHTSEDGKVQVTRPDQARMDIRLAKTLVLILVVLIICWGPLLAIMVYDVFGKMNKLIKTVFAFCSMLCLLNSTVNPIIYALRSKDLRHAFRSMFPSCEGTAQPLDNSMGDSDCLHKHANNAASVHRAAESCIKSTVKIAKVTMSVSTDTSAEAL
Experiment: Agonist activity at human CB1 receptor
Format: functional
Details: not given

Which EC50 does the source give for `CCC(=O)N1CCC(Cn2c(C(C)(C)C)nc3cc(S(=O)(=O)CCCC(F)(F)F)ccc32)CC1` here?
Its EC50 is greater than 10 µM.

Which EC50 does the source give for `CC(=O)N1CCC(Cn2c(C(C)(C)C)nc3cc(S(=O)(=O)CCCO)ccc32)CC1` here?
Its EC50 is greater than 10 µM.

With `CC(C)(C)c1nc2cc(S(=O)(=O)CCCC(F)(F)F)ccc2n1CC1CCN(C=O)CC1` as the compound, how does the EC50 read?
Its EC50 is 5.62 µM.

With `CC(C)(C)c1nc2cc(S(=O)(=O)CCCC(F)(F)F)ccc2n1CC1CCN(C(=O)C(F)(F)F)CC1` as the compound, how does the EC50 read?
Its EC50 is greater than 10 µM.

For `COC(=O)N1CCC(Cn2c(C(C)(C)C)nc3cc(S(=O)(=O)CCCC(F)(F)F)ccc32)CC1`, which EC50 is on record?
Its EC50 is greater than 10 µM.

For `COCC(=O)N1CCC(Cn2c(C(C)(C)C)nc3cc(S(=O)(=O)CCCC(F)(F)F)ccc32)CC1`, which EC50 is on record?
Its EC50 is greater than 10 µM.

With `CC(C)(C)c1nc2cc(S(=O)(=O)CC3CC3)ccc2n1CC1CCN(C=O)CC1` as the compound, how does the EC50 read?
The EC50 was 2.51 µM.

With `COCCS(=O)(=O)c1ccc2c(c1)nc(C(C)(C)C)n2CC1CCN(C(C)=O)CC1` as the compound, how does the EC50 read?
Its EC50 is greater than 10 µM.

Which EC50 does the source give for `CC(=O)N1CCC(Cn2c(C(C)(C)C)nc3cc(S(=O)(=O)C4CCCC4)ccc32)CC1` here?
Its EC50 is greater than 10 µM.

With `CCS(=O)(=O)c1ccc2c(c1)nc(C(C)(C)C)n2CC1CCS(=O)(=O)CC1` as the compound, how does the EC50 read?
Its EC50 is greater than 10 µM.

For `CCOc1cc(S(=O)(=O)c2ccc3c(c2)nc(C(C)(C)C)n3CC2CCOCC2)ccn1`, which EC50 is on record?
Its EC50 is 1.28 µM.

With `CC(=O)N1CCC(Cn2c(C(C)(C)C)nc3cc(S(=O)(=O)CCCC(F)(F)F)ccc32)CC1` as the compound, how does the EC50 read?
The EC50 was greater than 10 µM.

Tested on: Rattus norvegicus
Experiment: Toxicity in rat chronic constriction injury-induced neuropathic pain model assessed as tolerance at 40 mg/kg/day, sc after 5 to 8 days
Format: organism-based
Set-up: route subcutaneous
Details: in vivo
In short: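 Chronic constriction injury of rats (n = 7 per group); daily subcutaneous dosing over repeated days, with morphine as comparator. Cold allodynia read as lifting on a cold plate at 0 °C for 4 min.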

With `CN1CC[C@]23c4c5ccc(O)c4O[C@H]2[C@@H](O)C=C[C@H]3[C@H]1C5` [MORPHINE] as the compound, how does the Activity read?
Its Activity is “Non-toxic”.
